Reference: ChEMBL document CHEMBL3763085, “Optimization of tetrahydronaphthalene inhibitors of Raf with selectivity over hERG” (Bioorg Med Chem Lett, 2016)

Tests used:
Assay type in all cases: ADME, organism-based
[1] = Plasma clearance in Sprague-Dawley rat at 1 mg/kg, iv
Method in brief: (§1)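 Male SD rats received 1 mg/kg intravenously. The vehicle was 10% 2-hydroxypropyl-beta-cyclodextrin or ethanol/PEG400/N,N-dimethylacetamide/water 1:4:1:4 (by volume), depending on compound. Plasma clearance (L/h/kg) and steady-state volume of distribution (L/kg) were derived.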

[2] = Volume of distribution at steady state in Sprague-Dawley rat at 1 mg/kg, iv; conditions: in vivo, read-out: Vdss; method in brief: as §1
[3] = AUC in Sprague-Dawley rat at 10 mg/kg, po; conditions: in vivo
Method in brief: (§2)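 Male SD rats were dosed orally at 10 mg/kg in 10% 2-hydroxypropyl-beta-cyclodextrin.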

[4] = Oral bioavailability in Sprague-Dawley rat at 10 mg/kg; conditions: in vivo; method in brief: as §2

Row | clearance [1] | Vd [2] | AUC [3] | bioavailability [4] | SMILES
1 | 1.33 mL/min/kg | 0.41 L/kg | 126 µM·h | 54% | Cl.Cn1cc(-c2cc(C(=O)N[C@@H]3CCc4ccc(Oc5ccnc6c5CCC(=O)N6)cc4C3)cc(C(F)(F)F)c2)cn1
2 | 3.83 mL/min/kg | 0.75 L/kg | 98.6 µM·h | 100% | CN(C)Cc1cc(C(=O)N[C@@H]2CCc3ccc(Oc4ccnc5c4CCC(=O)N5)cc3C2)cc(C(F)(F)F)c1.Cl.Cl
